Most compounds without a hit are left out; they make up all but 1.7% or so of the library.
Runt-SMMHC FRET = inhibitors of RUNX1 Runt–CBFb-SMMHC binding, primary screen, biochemical, FRET, Cerulean-Runt, Venus-CBFb-SMMHC, uHTS; Runt-related transcription factor 1 (Homo sapiens) + Core-binding factor subunit beta …; Cerulean-Runt/Venus-CBFb-SMMHC FRET ratio 530/480, 1 h; inhibition, % at 20 µM; 220,000 compounds, 0.74% hits; AID 1434, 2008;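 active = mean inhibition across duplicate retests at 20 µM reaching about 50%, limit read from the data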;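 note: inhibitors lower the FRET ratio by blocking Runt binding to CBFb-SMMHC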
Runt-CBFb FRET = inhibitors of RUNX1 Runt–CBFb binding, primary screen, biochemical, FRET, Cerulean-Runt, Venus-CBFb, uHTS; Runt-related transcription factor 1 (Homo sapiens) + Core-binding factor subunit beta …; inhibition, % at 20 µM; Cerulean-Runt/Venus-CBFb FRET ratio 530/480, 1 h; 220,000 compounds, 0.46% hits;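 active = inhibition over about 50% at 20 µM in the single-dose screen, limit read from the data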
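System: Cerulean-labeled Runt domain protein | Quantity: 100 nM of each labeled protein | Schedule: 1 h compound exposure, room temperature | Detection: Fluorescence energy transfer, 422 nm excitation, 530/480 nm emission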
RanGTP-Imp inh = inhibitors of RanGTP-importin-beta interaction, primary screen, biochemical, FRET, CFP-Ran, YFP-importin-beta, homogeneous; Ran GTPase (GTP-bound) - importin-beta complex; cell-free CFP-Ran/YFP-importin-beta FRET ratio; inhibition, % (test concentration not listed); 300,000 compounds, 1.1% hits;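 active = more than half of the replicate wells show a fall in the fluorescence ratio signal beyond about 16%, limit read from the data, passing the limit was not always enough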
Hck Nef HTS = inhibitors of Nef-activated human Hck kinase, primary screen, biochemical, Z-Lyte FRET, 384-well, Hck-YEEI | AID 463187, 2010 | inhibition, % at 20 µM | Recombinant Hck-YEEI plus Nef, Z-Lyte FRET kinase assay | Tyrosine-protein kinase HCK (Homo sapiens), P08631 | 220,000 compounds, 0.68% hits;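 active = Hck-Nef kinase inhibition above about 50%, limit read from the data; inactive = inhibition below that limit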
Target sequence (P08631 whole entry, looked up): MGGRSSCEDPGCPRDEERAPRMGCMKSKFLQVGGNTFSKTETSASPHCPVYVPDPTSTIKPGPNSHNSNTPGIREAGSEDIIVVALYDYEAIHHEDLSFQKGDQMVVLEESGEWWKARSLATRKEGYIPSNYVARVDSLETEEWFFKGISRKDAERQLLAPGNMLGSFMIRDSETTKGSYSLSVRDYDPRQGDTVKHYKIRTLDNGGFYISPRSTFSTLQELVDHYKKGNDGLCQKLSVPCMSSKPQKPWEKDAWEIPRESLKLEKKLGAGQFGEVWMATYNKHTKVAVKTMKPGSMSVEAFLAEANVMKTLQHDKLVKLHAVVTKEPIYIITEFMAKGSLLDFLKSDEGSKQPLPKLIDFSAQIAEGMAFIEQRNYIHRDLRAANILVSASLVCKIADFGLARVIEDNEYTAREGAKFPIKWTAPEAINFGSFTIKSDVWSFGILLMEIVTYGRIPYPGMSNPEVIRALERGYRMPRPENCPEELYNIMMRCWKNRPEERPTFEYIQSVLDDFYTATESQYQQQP
Numbers stand for hits; - = inactive; . = no result given.

SMILES	Runt-SMMHC FRET	Runt-CBFb FRET	RanGTP-Imp inh	Hck Nef HTS
C=C(C)COc1ccc2c(C)c(CC(=O)OC)c(=O)oc2c1C	-	-	.	-
CC(C)CN(CC(C)C)C(=S)Nc1ccc(Cl)cc1	-	-	-	-
CN1CCN(Cc2c(O)ccc3c(-c4ccccc4)cc(=O)oc23)CC1	-	-	-	-
O=c1oc2c(CN3CCN(CCO)CC3)c(O)ccc2cc1-c1ccccn1	80	-	156	-
NS(=O)(=O)c1ccc(CNC(=O)CNC(=O)c2ccc(F)cc2)cc1	.	.	-	.
Cc1cccc(C(=O)NC(=S)NCc2cccnc2)c1	-	-	-	-
COc1ccc(S(=O)(=O)NCCc2cn3nc(C)c(C)nc3n2)cc1F	.	.	17	.
O=C(NCCCl)Nc1cccc(Br)c1	-	-	-	-
CC(=O)Nc1ccc(C(=O)N/C(=C/c2ccccc2)C(=O)NCc2ccco2)cc1	.	.	-	.
COc1cc(CN(C)CC2CCCN(CCc3cccc(C(F)(F)F)c3)C2)ccc1O (centres undefined)	.	.	-	.
Cc1cc(/C=N/NC(=O)Cn2c3ccccc3c(=O)c3ccccc32)c(C)n1-c1ccccc1	-	.	93.9	-
CCOC(=O)C1CCCN(c2nc3c(C)cccn3c(=O)c2/C=C(\C#N)C(=O)NCc2ccco2)C1 (centres undefined)	-	121	-	-
COc1cc(=O)n(C)c2ccccc12	-	-	-	-
Cc1ccc2cc(C#N)c(N3CCCN(C(=O)c4cnccn4)CC3)nc2c1	.	.	-	.
N#Cc1c(N)n(-c2ccc(N)cc2)c2nc3ccccc3nc12	-	-	-	-
O=C(Cc1nc2ccccc2[nH]1)NCc1ccco1	-	-	35	-
O=C1CCN2C=Nc3cccc4ccc1c2c34	-	-	69	-
COc1cccc(-c2cc(C(F)(F)F)n3nc(N)nc3n2)c1	-	-	-	-
Cc1ccnc(NC(=O)CSc2nnc3c(n2)[nH]c2ccccc23)c1	-	-	-	-
Cc1cccc2c1-c1sc(C(=O)Nc3nccs3)cc1CO2	-	-	22	-
O=C(c1cccc(F)c1)N1CCC(c2nc3ccccc3s2)CC1	-	.	-	-
O=C(c1nc2ccc(Cl)cn2c1CN1CCC[C@H]1CO)N1CCCCCCC1	.	.	22	.
O=C1CC(C2CCCO2)C(=O)N1c1ccc(Cl)c(Cl)c1 (centres undefined)	-	-	-	-
O=C(N(c1ccccc1)c1ccccc1)N(c1ccccc1)c1ccccc1	-	-	-	-
CC(=O)Oc1ccc2c(=O)c(/C=N/c3cc(=O)[nH]c(=S)[nH]3)coc2c1	-	-	-	-
SMILES	Runt-SMMHC FRET	Runt-CBFb FRET	RanGTP-Imp inh	Hck Nef HTS
COCC1CCN(Cc2c(C(=O)N3CCN(C4CCCCC4)CC3)nc3ccccn23)C1 (centres undefined)	.	.	111	.
COc1ccc(-c2csc(Nc3ncccc3C)n2)cc1OC	-	-	-	-
CCOC(=O)C1CCN(C(=O)Nc2ccc3nc(-c4ccco4)c(-c4ccco4)nc3c2)CC1	-	-	75	-
COCCNC(=O)Nc1ccc2nc(-c3cccs3)c(-c3cccs3)nc2c1	81	-	120	-
CC(OC(=O)/C(C#N)=C/c1ccc(N(C)C)cc1)C(=O)N(C)c1ccccc1 (centres undefined)	.	.	92.2	.
CC(=O)Nc1sc(N/N=C\c2cccc(Cl)c2)nc1-c1cccs1	-	-	-	-
Cn1c(C(=O)O)cc2c(=O)n3ccccc3nc21	78	-	-	-
CCOC(=O)c1c(NC(=O)CSc2nnc3c(n2)[nH]c2ccc(F)cc23)sc(C(C)=O)c1C	-	-	.	-
CC(=O)Nc1ccc2cc3ccc(NC(C)=O)cc3nc2c1	.	-	37	-
CCS(=O)(=O)c1nc(S(=O)(=O)c2ccc(C)cc2)c(NCCCn2ccnc2)s1	.	.	-	.
COC(=O)C(C)N1C(=O)S/C(=C\c2ccc(-c3ccc(C(=O)O)cc3C)o2)C1=O (centres undefined)	.	.	17	.
O=C(Nc1ccc(Nc2ccncc2)cc1)c1ccc(Nc2ccnc3ccc([N+](=O)[O-])cc23)cc1	57	-	-	-
O=[N+]([O-])c1ccc(N=Cc2sc3ccccc3c2O)cc1	105	-	37	-
